Results of several laboratories.
Protocols differ between the studies behind these lines.
Target: Aurora kinase B (AURKB, Homo sapiens, UniProt Q96GD4)

`CC/C(=N\NC(=O)NCc1cccc(O)c1)c1ccc(O)c(C)c1O` gave an inhibition of 2.9% (enzyme activity; inhibitor; 0.1 µM).
`CO[C@@H](C)c1c(Nc2ccc([C@@H](N(C)C(=O)C3CCS(=O)(=O)CC3)C(F)(F)F)cc2)cnc2cc(Cl)nn12` has a remaining binding of 74% (cell-free assay; competition with immobilised ligand; 1 µM).
The inhibition of `CN(C)C1CCN(CC#Cc2nn(C3CCCC3)c3nc(NCc4ccccc4)ncc23)C1` (centres unmarked) is reported as 21% (enzyme activity; inhibitor; FRET; 1 µM).
With `NS(=O)(=O)c1ccc(CNc2ccnc(Nc3cccc(CN4CCOCC4)c3)n2)cc1` the remaining activity was 48% (enzyme activity; inhibitor; radiometric; 1 µM).
With `CN(C)S(=O)(=O)c1ccc2c(c1)/C(=C/c1cc3c([nH]1)CCCC3)C(=O)N2` the remaining signal was 11% (cell-free assay; 0.5 µM).
`COc1cc(/C=C/C(=O)CC(=O)/C=C/c2ccc(O)c(OC)c2)ccc1O` has an activity vs control of 79% (enzyme activity; inhibitor; 1 µM).
With `Cc1nn(CC(F)(F)F)cc1Nc1ncc(Br)c(NCCc2cnc[nH]2)n1` the remaining activity was 22% (enzyme activity; inhibitor; radiometric; 1 µM).
For `COc1cc2c(Nc3ccc(Br)cc3F)ncnc2cc1OCC1CCN(C)CC1`, the remaining signal was 95.5% (cell-free assay; 0.5 µM).
The activity vs control of `Cc1ccc(C(=O)NCc2ccsc2)cc1C#Cc1cn(C(C)C)c2ncnc(N)c12` is reported as 40% (enzyme activity; inhibitor; 1 µM).
The inhibition of `O=C(CSc1nc2nccnc2c(=O)n1CCc1ccccc1)Nc1nccs1` is reported as 6% (enzyme activity; inhibitor; 10 µM).
With `CCC(=O)N[C@@H]1CC[C@H](C(=O)N(C)c2ccc(-c3nc4ccccc4o3)cc2)C1` the remaining binding was 96% (cell-free assay; competition with immobilised ligand; 1 µM).
With `CNc1cccc2cc(C(=O)Nc3ccc(C(=O)O)cc3)c(=O)[nH]c12` the inhibition was -8.1% (enzyme activity; inhibitor; 10 µM).
For `CN(C)CC#Cc1ccc(OCCCc2sc(N3CCc4cccc(C(=O)Nc5nc6ccccc6s5)c4C3)nc2C(=O)O)c(F)c1`, the remaining binding was 79% (cell-free assay; competition with immobilised ligand; 1 µM).
`Cc1nn(CC(F)(F)F)cc1Nc1ncc(C2CC2)c(NCCc2c[nH]cn2)n1` gave a remaining activity of 82% (enzyme activity; inhibitor; radiometric; 1 µM).
With `CC(=O)C1=C(C)N(c2cccc(C(F)(F)F)c2)C(=O)N[C@@H]1c1ccc(C#N)nc1` the remaining binding was 100% (cell-free assay; competition with immobilised ligand; 1 µM).
`N#CCCc1ccc2c(c1)-c1[nH]c3ccc([N+](=O)[O-])cc3c1CC(=O)N2` has a remaining signal of 80% (cell-free assay; 0.5 µM).
With `Cc1c[nH]c2nccc(Oc3c(F)cc(Nc4cc(Cl)nc(N)n4)cc3F)c12` the remaining binding was 82% (cell-free assay; competition with immobilised ligand; 0.1 µM).
`Cc1cc(NC(=O)c2cccc3cc(-c4cccc5[nH]nc(N)c45)ccc23)ccc1F` gave an activity vs control of 12% (enzyme activity; inhibitor; 0.1 µM).
The remaining binding of `COc1cccc(CNC(=O)c2nc3scc(COCc4ccc(C(=O)O)cc4)c3c(=O)[nH]2)c1` is reported as 71.3% (cell-free assay; competition with immobilised ligand; 1 µM).
The remaining activity of `c1cc(CN2CCOCC2)cc(Nc2ncc(C3CC3)c(NCCc3c[nH]cn3)n2)c1` is reported as 2% (enzyme activity; inhibitor; radiometric; 1 µM).
